# According to ChEMBL document CHEMBL4385593, “Design, synthesis and biological evaluation of novel benzothiadiazine derivatives as potent PI3Kδ-selective inhibitors for treating B-cell-mediated malignancies” (Eur J Med Chem, 2019):
# How the values were obtained:
# SU-DHL-6 = assay: Growth inhibition of human SU-DHL6 cells incubated for 72 hrs by CellTiter-Glo assay; type: functional; settings: SU-DHL-6, 72 h
# Outline: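 SU-DHL-6 cells were seeded at 1 × 10^4 per well and exposed to compound or medium alone for 72 h. Viability was measured by CellTiter-Glo luminescence, and GI50 was derived by curve fitting.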
# [1] = target: PI3-kinase p110-delta/p85-alpha (Homo sapiens, UniProt O00329); assay: Inhibition of His-tagged recombinant human PI3K p110delta/p85alpha using lipid substrate incubated for 2 hrs by ADP-Glo assay; type: protein-complex assay
# PI3-kinase p110-delta/p85-alpha, sequence (P27986 whole entry): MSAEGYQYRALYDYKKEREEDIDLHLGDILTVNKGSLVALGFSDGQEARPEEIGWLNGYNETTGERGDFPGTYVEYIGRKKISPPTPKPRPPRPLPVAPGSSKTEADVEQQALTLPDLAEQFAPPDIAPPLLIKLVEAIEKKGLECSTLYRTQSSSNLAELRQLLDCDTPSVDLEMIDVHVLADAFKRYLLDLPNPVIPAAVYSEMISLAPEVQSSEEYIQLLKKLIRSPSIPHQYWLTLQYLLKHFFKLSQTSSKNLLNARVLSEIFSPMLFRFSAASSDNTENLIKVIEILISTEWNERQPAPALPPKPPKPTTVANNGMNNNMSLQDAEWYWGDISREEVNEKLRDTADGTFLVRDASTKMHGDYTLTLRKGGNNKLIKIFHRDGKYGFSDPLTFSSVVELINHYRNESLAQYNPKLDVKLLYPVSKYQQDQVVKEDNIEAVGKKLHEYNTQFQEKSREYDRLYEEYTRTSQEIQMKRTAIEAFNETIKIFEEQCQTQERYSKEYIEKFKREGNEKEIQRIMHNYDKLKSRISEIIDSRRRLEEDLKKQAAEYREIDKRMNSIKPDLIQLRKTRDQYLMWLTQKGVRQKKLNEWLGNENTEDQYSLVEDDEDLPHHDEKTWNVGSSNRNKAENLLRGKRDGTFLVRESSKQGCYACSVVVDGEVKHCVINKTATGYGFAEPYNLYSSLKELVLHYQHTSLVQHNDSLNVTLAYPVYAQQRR
# PI3-kinase p110-delta/p85-alpha, sequence (O00329 whole entry): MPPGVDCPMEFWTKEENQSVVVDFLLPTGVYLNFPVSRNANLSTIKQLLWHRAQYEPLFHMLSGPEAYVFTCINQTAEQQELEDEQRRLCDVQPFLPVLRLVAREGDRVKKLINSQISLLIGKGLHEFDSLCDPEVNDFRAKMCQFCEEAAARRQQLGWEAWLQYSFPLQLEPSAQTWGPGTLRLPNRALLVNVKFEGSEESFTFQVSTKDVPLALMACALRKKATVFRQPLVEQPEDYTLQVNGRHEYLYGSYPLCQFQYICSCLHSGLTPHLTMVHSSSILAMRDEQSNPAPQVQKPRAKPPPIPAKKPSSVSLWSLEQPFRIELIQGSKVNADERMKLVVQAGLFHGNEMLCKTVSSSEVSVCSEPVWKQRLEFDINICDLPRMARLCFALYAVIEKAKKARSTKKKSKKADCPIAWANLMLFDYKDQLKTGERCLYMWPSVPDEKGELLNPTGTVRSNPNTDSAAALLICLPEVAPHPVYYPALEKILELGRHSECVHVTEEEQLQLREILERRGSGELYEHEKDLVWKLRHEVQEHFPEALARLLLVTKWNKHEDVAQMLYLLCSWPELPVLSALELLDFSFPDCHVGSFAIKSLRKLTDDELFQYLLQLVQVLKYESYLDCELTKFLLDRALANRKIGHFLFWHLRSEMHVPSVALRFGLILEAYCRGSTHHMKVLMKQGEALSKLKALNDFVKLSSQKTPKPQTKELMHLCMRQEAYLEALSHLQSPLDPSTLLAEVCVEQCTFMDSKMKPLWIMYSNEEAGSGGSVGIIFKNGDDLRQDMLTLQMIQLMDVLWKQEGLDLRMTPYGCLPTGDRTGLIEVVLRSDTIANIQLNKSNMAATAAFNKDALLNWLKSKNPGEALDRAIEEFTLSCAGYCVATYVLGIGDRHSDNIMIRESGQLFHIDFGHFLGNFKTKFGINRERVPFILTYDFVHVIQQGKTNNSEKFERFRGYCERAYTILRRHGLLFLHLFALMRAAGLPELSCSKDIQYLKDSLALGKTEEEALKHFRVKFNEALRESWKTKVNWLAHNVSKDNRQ
# Homo sapiens [2] = species on record: Homo sapiens; assay: Selectivity ratio of IC50 for His-tagged recombinant human full length PI3K p110alpha/p85alpha to IC50 for His-tagged recombinant human PI3K p110delta/p85alpha
# [3] = target: Phosphatidylinositol 4,5-bisphosphate 3-kinase catalytic subunit beta isoform (Homo sapiens, UniProt P42338); assay: Inhibition of His6-tagged recombinant full length human N-terminal PI3Kbeta expressed in baculovirus infected Sf21 cells using lipid substrate incubated for 2 hrs by ADP-Glo assay
# Phosphatidylinositol 4,5-bisphosphate 3-kinase catalytic subunit beta isoform, sequence (P42338 whole entry, canonical isoform): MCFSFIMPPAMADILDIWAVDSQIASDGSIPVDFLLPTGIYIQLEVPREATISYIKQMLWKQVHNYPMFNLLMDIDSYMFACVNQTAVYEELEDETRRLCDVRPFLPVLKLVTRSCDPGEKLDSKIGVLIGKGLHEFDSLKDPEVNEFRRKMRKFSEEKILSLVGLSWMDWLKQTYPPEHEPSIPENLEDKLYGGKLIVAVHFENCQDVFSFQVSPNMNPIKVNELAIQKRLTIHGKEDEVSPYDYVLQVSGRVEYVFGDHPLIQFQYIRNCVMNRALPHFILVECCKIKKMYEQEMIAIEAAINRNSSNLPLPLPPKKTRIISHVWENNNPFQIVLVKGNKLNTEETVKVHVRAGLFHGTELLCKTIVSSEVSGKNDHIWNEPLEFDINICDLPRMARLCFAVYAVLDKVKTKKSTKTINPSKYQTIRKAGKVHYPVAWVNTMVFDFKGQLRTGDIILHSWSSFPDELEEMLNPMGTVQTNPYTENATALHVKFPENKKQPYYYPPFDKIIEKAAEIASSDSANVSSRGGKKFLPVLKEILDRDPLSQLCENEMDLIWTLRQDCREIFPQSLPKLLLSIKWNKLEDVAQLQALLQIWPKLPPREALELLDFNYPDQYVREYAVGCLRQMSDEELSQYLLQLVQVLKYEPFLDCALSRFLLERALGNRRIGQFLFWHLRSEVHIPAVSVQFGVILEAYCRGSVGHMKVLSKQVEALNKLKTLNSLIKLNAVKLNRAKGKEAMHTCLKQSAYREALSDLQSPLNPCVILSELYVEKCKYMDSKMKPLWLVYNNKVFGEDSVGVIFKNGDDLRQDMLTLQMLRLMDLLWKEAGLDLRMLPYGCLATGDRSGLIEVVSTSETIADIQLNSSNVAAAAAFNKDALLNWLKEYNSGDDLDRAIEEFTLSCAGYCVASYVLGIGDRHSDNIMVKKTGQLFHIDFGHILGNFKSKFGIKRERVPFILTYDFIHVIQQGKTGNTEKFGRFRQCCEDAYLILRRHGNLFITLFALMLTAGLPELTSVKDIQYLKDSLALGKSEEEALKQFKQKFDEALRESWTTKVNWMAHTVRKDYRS
# [4] = target: PI3-kinase p110-alpha/p85-alpha (Homo sapiens, UniProt P42336); assay: Inhibition of His-tagged recombinant human full length PI3K p110alpha/p85alpha expressed in baculovirus expression system using lipid substrate incubated for 60 mins by kinase-Glo reagent based luminescence assay
# PI3-kinase p110-alpha/p85-alpha, sequence (P27986 whole entry, canonical isoform): as the sequence (P27986 whole entry) above
# PI3-kinase p110-alpha/p85-alpha, sequence (P42336 whole entry, canonical isoform): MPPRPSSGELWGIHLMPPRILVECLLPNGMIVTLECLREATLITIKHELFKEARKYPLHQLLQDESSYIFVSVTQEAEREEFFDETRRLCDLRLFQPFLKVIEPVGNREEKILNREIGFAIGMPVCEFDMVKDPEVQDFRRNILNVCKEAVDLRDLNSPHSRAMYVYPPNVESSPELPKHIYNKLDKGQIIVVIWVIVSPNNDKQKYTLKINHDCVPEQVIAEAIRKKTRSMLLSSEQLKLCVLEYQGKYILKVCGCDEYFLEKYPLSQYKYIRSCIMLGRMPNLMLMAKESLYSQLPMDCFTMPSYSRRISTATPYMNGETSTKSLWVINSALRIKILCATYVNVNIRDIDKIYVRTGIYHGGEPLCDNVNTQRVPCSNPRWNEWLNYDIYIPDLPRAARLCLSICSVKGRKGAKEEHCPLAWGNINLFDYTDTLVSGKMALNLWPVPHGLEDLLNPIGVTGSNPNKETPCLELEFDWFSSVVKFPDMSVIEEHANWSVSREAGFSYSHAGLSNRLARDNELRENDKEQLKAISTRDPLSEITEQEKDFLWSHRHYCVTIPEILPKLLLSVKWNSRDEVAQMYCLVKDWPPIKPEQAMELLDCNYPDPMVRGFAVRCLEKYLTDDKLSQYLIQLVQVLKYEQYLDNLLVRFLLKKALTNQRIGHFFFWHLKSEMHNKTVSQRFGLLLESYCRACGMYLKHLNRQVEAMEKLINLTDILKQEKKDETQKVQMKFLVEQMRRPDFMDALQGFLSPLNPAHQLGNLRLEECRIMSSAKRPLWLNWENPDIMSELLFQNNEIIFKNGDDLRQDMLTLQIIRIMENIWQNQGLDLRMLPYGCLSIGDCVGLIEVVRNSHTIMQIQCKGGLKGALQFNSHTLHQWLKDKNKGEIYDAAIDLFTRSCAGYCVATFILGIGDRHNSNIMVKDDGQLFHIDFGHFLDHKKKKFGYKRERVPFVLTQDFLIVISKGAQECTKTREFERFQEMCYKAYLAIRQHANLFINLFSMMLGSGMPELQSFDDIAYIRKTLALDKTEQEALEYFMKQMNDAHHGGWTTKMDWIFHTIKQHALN
# [5] = target: Phosphatidylinositol 4,5-bisphosphate 3-kinase catalytic subunit gamma isoform (Homo sapiens, UniProt P48736); assay: Inhibition of His-tagged recombinant human full length PI3K p110gamma expressed in baculovirus expression system using lipid substrate incubated for 2 hrs by ADP-Glo assay
# Phosphatidylinositol 4,5-bisphosphate 3-kinase catalytic subunit gamma isoform, sequence (P48736 whole entry, canonical isoform): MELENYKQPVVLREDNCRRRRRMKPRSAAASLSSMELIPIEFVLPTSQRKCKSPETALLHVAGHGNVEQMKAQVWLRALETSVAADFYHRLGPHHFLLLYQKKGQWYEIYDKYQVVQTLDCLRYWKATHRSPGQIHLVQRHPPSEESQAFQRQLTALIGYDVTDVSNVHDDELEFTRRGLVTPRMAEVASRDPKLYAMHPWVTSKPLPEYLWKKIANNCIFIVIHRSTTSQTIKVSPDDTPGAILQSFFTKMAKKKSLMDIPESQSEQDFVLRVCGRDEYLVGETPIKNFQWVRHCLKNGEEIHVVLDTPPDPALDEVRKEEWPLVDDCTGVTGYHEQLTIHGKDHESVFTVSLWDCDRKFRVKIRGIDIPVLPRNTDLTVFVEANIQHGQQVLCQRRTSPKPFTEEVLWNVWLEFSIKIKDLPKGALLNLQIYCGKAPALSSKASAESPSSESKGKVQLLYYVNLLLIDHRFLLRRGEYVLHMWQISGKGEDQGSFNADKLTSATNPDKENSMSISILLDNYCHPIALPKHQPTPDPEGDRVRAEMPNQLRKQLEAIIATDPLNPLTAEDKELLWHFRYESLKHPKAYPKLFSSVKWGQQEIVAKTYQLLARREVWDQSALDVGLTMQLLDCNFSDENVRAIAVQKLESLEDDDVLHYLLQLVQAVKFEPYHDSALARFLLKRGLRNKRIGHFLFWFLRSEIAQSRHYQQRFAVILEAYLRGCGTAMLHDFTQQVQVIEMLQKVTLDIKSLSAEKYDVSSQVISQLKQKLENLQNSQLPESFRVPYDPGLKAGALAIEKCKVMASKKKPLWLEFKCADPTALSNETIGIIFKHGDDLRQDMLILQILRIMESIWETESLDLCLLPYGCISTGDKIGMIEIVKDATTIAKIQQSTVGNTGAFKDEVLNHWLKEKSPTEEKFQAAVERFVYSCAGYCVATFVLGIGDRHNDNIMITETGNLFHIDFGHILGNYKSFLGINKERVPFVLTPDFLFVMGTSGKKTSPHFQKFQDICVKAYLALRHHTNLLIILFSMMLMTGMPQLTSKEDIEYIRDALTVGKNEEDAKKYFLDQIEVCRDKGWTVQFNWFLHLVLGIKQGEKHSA
# Homo sapiens [6] = species on record: Homo sapiens; assay: Selectivity ratio of IC50 for His6-tagged recombinant full length human N-terminal PI3Kbeta to IC50 for His-tagged recombinant human PI3K p110delta/p85alpha
# Homo sapiens [7] = species on record: Homo sapiens; assay: Selectivity ratio of IC50 for His-tagged recombinant human full length PI3K p110gamma to IC50 for His-tagged recombinant human PI3K p110delta/p85alpha
# [8] = Half life in Sprague-Dawley rat at 2 mg/kg, iv by LC/MS/MS analysis; type: ADME, organism-based; settings: in vivo
# Outline: (§1)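 Male SD rats, three per group, dosed iv at 2 mg/kg or orally at 10 mg/kg. iv dose was a 0.4 mg/mL solution in 5% DMSO/10% Solutol/10% EtOH/75% saline. Oral dose was a 1 mg/mL suspension in 2% DMSO/98% MC (0.5%). Terminal orbital blood was taken into EDTA-2K under isoflurane at set time points. Plasma levels were measured by LC/MS/MS.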
# [9] = AUC (0 to t) in Sprague-Dawley rat at 2 mg/kg, iv by LC/MS/MS analysis; type: ADME, organism-based; settings: in vivo; outline: as §1
# [10] = Volume of distribution at steady state in Sprague-Dawley rat at 2 mg/kg, iv by LC/MS/MS analysis; type: ADME, organism-based; settings: in vivo, read-out: Vdss; outline: as §1
# [11] = Cmax in Sprague-Dawley rat at 10 mg/kg, po by LC/MS/MS analysis; type: ADME, organism-based; set-up: dose 10 mg/kg, route oral; settings: in vivo; outline: as §1
# [12] = AUC (0 to t) in Sprague-Dawley rat at 10 mg/kg, po by LC/MS/MS analysis; type: ADME, organism-based; settings: in vivo; outline: as §1
# [13] = Oral bioavailability in Sprague-Dawley rat at 10 mg/kg by LC/MS/MS analysis; type: ADME, organism-based; settings: in vivo; outline: as §1
# [14] = Half life in Sprague-Dawley rat at 10 mg/kg, po by LC/MS/MS analysis; type: ADME, organism-based; settings: in vivo; outline: as §1
# [15] = Clearance in Sprague-Dawley rat at 2 mg/kg, iv by LC/MS/MS analysis; type: ADME, organism-based; settings: in vivo
SMILES,GI50 (SU-DHL-6),IC50 [1],also measured
CC(=O)O[C@H]1C(=O)[C@@]2(C)[C@H]([C@H](OC(=O)c3ccccc3)[C@]3(O)C[C@H](OC(=O)[C@H](O)[C@@H](NC(=O)c4ccccc4)c4ccccc4)C(C)=C1C3(C)C)[C@]1(OC(C)=O)CO[C@@H]1C[C@@H]2O [PACLITAXEL],1.9 nM,,
CC(Nc1ncnc2[nH]cnc12)C1=Nc2ccccc2S(=O)(=O)N1c1ccccc1 (stereo not drawn),,344 nM,
CC(Nc1ncnc(N)c1C#N)C1=Nc2cccc(F)c2S(=O)(=O)N1c1ccccc1 (stereo not drawn),1220 nM,35 nM,
CCC(Nc1ncnc2[nH]cnc12)C1=Nc2cccc(F)c2S(=O)(=O)N1c1ccccc1 (stereo not drawn),,> 3000 nM,
C[C@@H](Nc1ncnc2[nH]cnc12)C1=Nc2cccc(Cl)c2S(=O)(=O)N1c1ccccc1,190 nM,62 nM,Ratio IC50 (Homo sapiens [2]): > 81; IC50 [3]: 3990 nM; IC50 [4]: > 5000 nM; IC50 [5]: 1910 nM; Ratio IC50 (Homo sapiens [6]): 64; Ratio IC50 (Homo sapiens [7]): 31
C[C@H](Nc1ncnc(N)c1C#N)C1=Nc2cccc(Cl)c2S(=O)(=O)N1c1ccccc1,15.9 nM,< 0.32 nM,Ratio IC50 (Homo sapiens [2]): > 3110; IC50 [3]: 55 nM; IC50 [4]: 996 nM; IC50 [5]: 100 nM; Ratio IC50 (Homo sapiens [6]): > 172; Ratio IC50 (Homo sapiens [7]): > 313
C[C@@H](Nc1ncnc(N)c1C#N)C1=Nc2cccc(Cl)c2S(=O)(=O)N1c1ccccc1,70.3 nM,7 nM,Ratio IC50 (Homo sapiens [2]): > 714; IC50 [3]: 169 nM; IC50 [4]: > 5000 nM; IC50 [5]: 112 nM; Ratio IC50 (Homo sapiens [6]): 24; Ratio IC50 (Homo sapiens [7]): 16
CC(Nc1ncnc2[nH]cnc12)C1=Nc2ccccc2S(=O)(=O)N1c1ccc(F)cc1 (stereo not drawn),,2000 nM,
CCC(C1=Nc2ccccc2S(=O)(=O)N1c1ccc(F)cc1)n1cnc2c(N)ncnc21 (stereo not drawn),,> 3000 nM,
CC(C1=Nc2ccccc2S(=O)(=O)N1c1cccnc1)n1cnc2c(N)ncnc21 (stereo not drawn),,623 nM,
CCC(C1=Nc2ccccc2S(=O)(=O)N1c1ccc(OC(F)(F)F)cc1)n1cnc2c(N)ncnc21 (stereo not drawn),,> 3000 nM,
CC(C1=Nc2ccccc2S(=O)(=O)N1c1ccc(F)cc1)n1cnc2c(N)ncnc21 (stereo not drawn),,628 nM,
CC[C@H](Nc1ncnc2[nH]cnc12)c1nc2cccc(F)c2c(=O)n1-c1ccccc1 [IDELALISIB],124 nM,,half-life [8]: 31.1 min; AUC(0-t) [9]: 1400 ng·h/mL; Vd [10]: 0.884 L/kg; Cmax [11]: 2320 ng/mL; AUC(0-t) [12]: 3190 ng·h/mL; bioavailability [13]: 45.8%; half-life [14]: 61.8 min
CC(C1=Nc2cccc(F)c2S(=O)(=O)N1c1ccccc1)n1cnc2c(N)ncnc21 (stereo not drawn),7200 nM,54 nM,
CC(Nc1nc(F)nc2[nH]cnc12)C1=Nc2ccccc2S(=O)(=O)N1c1ccccc1 (stereo not drawn),4690 nM,92 nM,
CC(Nc1ncnc2[nH]cnc12)C1=Nc2ccccc2S(=O)(=O)N1c1cccnc1 (stereo not drawn),,921 nM,
CCC(Nc1ncnc(N)c1C#N)C1=Nc2cccc(F)c2S(=O)(=O)N1c1ccccc1 (stereo not drawn),10500 nM,141 nM,
CC(Nc1ncnc2[nH]cnc12)C1=Nc2cccc(Cl)c2S(=O)(=O)N1c1ccccc1 (stereo not drawn),770 nM,9.8 nM,
CC(Nc1ncnc(N)c1C#N)C1=Nc2ccccc2S(=O)(=O)N1c1ccccc1 (stereo not drawn),3500 nM,15 nM,
C[C@H](Nc1ncnc2[nH]cnc12)C1=Nc2cccc(Cl)c2S(=O)(=O)N1c1ccccc1,33.2 nM,4.6 nM,Ratio IC50 (Homo sapiens [2]): 791; IC50 [3]: 766 nM; IC50 [4]: 3640 nM; IC50 [5]: 156 nM; Ratio IC50 (Homo sapiens [6]): 167; Ratio IC50 (Homo sapiens [7]): 34; half-life [8]: 31.1 min; AUC(0-t) [9]: 1400 ng·h/mL; Vd [10]: 0.853 L/kg; clearance [15]: 25.8 mL/min/kg; Cmax [11]: 643 ng/mL; AUC(0-t) [12]: 2010 ng·h/mL; bioavailability [13]: 29.2%; half-life [14]: 72 min
CCC(Nc1ncnc(N)c1C#N)C1=Nc2cccc(Cl)c2S(=O)(=O)N1c1ccccc1 (stereo not drawn),1680 nM,12 nM,
CC(Nc1nc(Cl)nc2[nH]cnc12)C1=Nc2ccccc2S(=O)(=O)N1c1ccccc1 (stereo not drawn),,1200 nM,
CC(Nc1ncnc2[nH]cnc12)C1=Nc2ccccc2S(=O)(=O)N1c1cccc(C(F)(F)F)c1 (stereo not drawn),,> 3000 nM,
CCC(Nc1nc(F)nc2[nH]cnc12)C1=Nc2cccc(F)c2S(=O)(=O)N1c1ccccc1 (stereo not drawn),,383 nM,
CC(C1=Nc2ccccc2S(=O)(=O)N1c1ccccc1)n1cnc2c(N)ncnc21 (stereo not drawn),23100 nM,68 nM,
CCC(Nc1ncnc2[nH]cnc12)C1=Nc2ccccc2S(=O)(=O)N1c1cccc(C(F)(F)F)c1 (stereo not drawn),,> 3000 nM,
CCC(Nc1ncnc2[nH]cnc12)C1=Nc2ccccc2S(=O)(=O)N1c1ccc(OC)c(OC)c1 (stereo not drawn),,> 3000 nM,
CCC(Nc1ncnc2[nH]cnc12)C1=Nc2cccc(Cl)c2S(=O)(=O)N1c1ccccc1 (stereo not drawn),2190 nM,81 nM,
CC(Nc1ncnc(N)c1C#N)C1=Nc2cccc(Cl)c2S(=O)(=O)N1c1ccccc1 (stereo not drawn),187 nM,3.2 nM,
CCC(Nc1ncnc2[nH]cnc12)C1=Nc2ccccc2S(=O)(=O)N1c1ccc(OC(F)(F)F)cc1 (stereo not drawn),,> 3000 nM,
